Measurements gathered from unrelated publications.
Protocols differ between the studies behind these lines.
Target: Tyrosine-protein kinase TXK (TXK, Homo sapiens, UniProt P42681)
Sequence (P42681 1-527, as in one of the studies): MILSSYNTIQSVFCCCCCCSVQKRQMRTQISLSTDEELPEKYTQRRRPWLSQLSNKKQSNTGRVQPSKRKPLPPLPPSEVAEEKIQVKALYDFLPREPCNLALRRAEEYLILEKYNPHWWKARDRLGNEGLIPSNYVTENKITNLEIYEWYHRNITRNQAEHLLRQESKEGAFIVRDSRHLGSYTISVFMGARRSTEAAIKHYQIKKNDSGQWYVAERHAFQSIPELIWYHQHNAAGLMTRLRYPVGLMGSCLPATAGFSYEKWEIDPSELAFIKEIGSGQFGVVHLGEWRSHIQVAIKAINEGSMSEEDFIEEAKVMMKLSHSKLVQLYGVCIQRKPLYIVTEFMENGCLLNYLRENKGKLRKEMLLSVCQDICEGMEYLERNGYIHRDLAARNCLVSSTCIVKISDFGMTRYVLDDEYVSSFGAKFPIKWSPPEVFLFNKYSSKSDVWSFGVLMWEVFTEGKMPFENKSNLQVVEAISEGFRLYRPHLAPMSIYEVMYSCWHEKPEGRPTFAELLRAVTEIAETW

O=c1[nH]c2ccccc2n1C1CCN(Cc2ccc(-c3[nH]c4cc5ncnc5cc4nc3-c3ccccc3)cc2)CC1
remaining activity (enzyme activity; 0.5 µM): 104%

N#CC1(c2ccccn2)CCN(Cc2cc(C(=O)O)c(=O)n3ccccc23)CC1
remaining binding (binding; competition with immobilised ligand; 1 µM): 100%

Nc1ncc(-c2nc(N3CCOCC3)nc(N3CCOCC3)n2)c(C(F)F)n1
remaining binding (binding; competition with immobilised ligand; 10 µM): 56%

COc1cc(Nc2ncc(F)c(Nc3ccc4c(n3)NC(=O)C(C)(C)O4)n2)cc(OC)c1OC
inhibition (binding; 10 µM): 90%

CC(C)(C)c1cc(C=C(C#N)C#N)cc(Br)c1O
remaining activity (enzyme activity; inhibitor; 0.5 µM): 108%

Cn1cncc1[C@](O)(COc1ccc(C#N)cc1-c1ccc(OC(F)(F)F)cc1)c1ccc(C#N)cc1
remaining binding (binding; competition with immobilised ligand; 1 µM): 87%

COc1ncccc1-c1cnn2ccc(N3CCN(C(=O)OC(C)C)CC3)nc12
remaining binding (binding; competition with immobilised ligand; 1 µM): 74%

Cc1nn(C)cc1-c1nc2c(N3CCN(Cc4ccc(Cl)cc4)CC3)c(Cl)cnc2[nH]1
remaining binding (binding; competition with immobilised ligand; 1 µM): 100%
